The text below walks through data of ChEMBL document CHEMBL5344428, “Discovery, Crystallographic Studies, and Mechanistic Investigations of Novel Phenylalanine Derivatives Bearing a Quinazolin-4-one Scaffold as Potent HIV Capsid Modulators” (J Med Chem, 2023).

One may read the CC50 as the concentration at which the toxic effect on the cells reaches its halfway point. As a reminder, the EC50 is the midpoint of the concentration-response curve.

Series [1] is described as follows: Selectivity ratio of EC50 for antiviral activity against HIV1 IIIB infected in human MT4 cells to EC50 for antiviral activity against HIV2 ROD infected in human MT4 cells. It counts as toxicity, cell-based. Summed up: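 Ratio is EC50 against HIV-1 IIIB divided by EC50 against HIV-2 ROD. Both EC50 values come from MTT-read protection of infected MT-4 cells.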

Series [2] can be described thus: Selectivity index, ratio of CC50 for cytotoxicity against human MT4 cells to EC50 for antiviral activity against HIV2 ROD infected in human MT4 cells. It counts as toxicity, cell-based. The settings on record: read-out: Ratio CC50/EC50. Summed up: (§1)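 SI is CC50 divided by EC50. CC50 comes from MTT viability of uninfected MT-4 cells. EC50 comes from MTT-read protection of MT-4 cells infected with HIV-1 IIIB or HIV-2 ROD. Each value was run in at least triplicate.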

The nature of series [3]: Selectivity index, ratio of CC50 for cytotoxicity against human MT4 cells to EC50 for antiviral activity against HIV1 IIIB infected in human MT4 cells. It is filed as toxicity, cell-based. To be noted: read-out: Ratio CC50/EC50. Summed up:
as §1

Series [4] can be described thus: Cytotoxicity against human MT4 cells assessed as reduction in cell viability incubated for 5 days by MTT assay. It counts as toxicity, cell-based. To be noted: MT4 cells, time 5 day. In a few lines:
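Uninfected MT-4 cells were exposed to compound, and viability was read by the MTT method. […] Each value was run in at least triplicate and averaged from at least three independent experiments.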
For orientation: Formazan colour is commonly taken as a measure of viable cells.

For series [5], the system named is Human immunodeficiency virus 1. Briefly: Antiviral activity against HIV1 IIIB infected in human MT4 cells assessed as reduction in virus induced cytopathic effect measured after 5 days by MTT assay. It counts as functional, organism-based. To be noted: Human immunodeficiency virus 1, IIIB, MT4, 120 h. Summed up:
(§2)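 MT-4 cells were infected with HIV-1 IIIB or HIV-2 ROD, and cell viability was read by MTT. […] Each value was run in at least triplicate and averaged from at least three independent experiments.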
(Protection from cytopathic effect is a common read-out in antiviral testing.)

The test system of series [6] is Human immunodeficiency virus 2. Briefly: Antiviral activity against HIV2 ROD infected in human MT4 cells assessed as reduction in virus induced cytopathic effect measured after 5 days by MTT assay. It counts as functional, organism-based. To be noted: Human immunodeficiency virus 2, ROD, MT4, 120 h. Summed up: as §2

As for `COc1ccc(N(C)C(=O)[C@H](Cc2cc(F)cc(F)c2)NC(=O)CN(C(=O)Cc2c(C)[nH]c3ccccc23)C2CC2)cc1`, in series [1], the “Ratio EC50” value was 0.18. For the same compound, the figures for the selectivity ratio in series [2] and in series [3] were 6 and 36, respectively. Besides, in series [4], the CC50 at 120 h amounted to 112 µM. The EC50 in series [5] is 3.08 µM; in series [6], 17.3 µM.

Regarding `COC(=O)CSc1nnc([C@H](Cc2ccccc2)NC(=O)Cc2c(C)[nH]c3ccccc23)n1-c1ccc(OC)cc1`, the “Ratio EC50” value in series [1] is 0.46. Also, the selectivity ratio in series [2] was 12; in series [3], 27. The CC50 at 120 h in series [4] came to 82.3 µM. The values for the EC50 in series [5] and in series [6] were 3.01 µM and 6.59 µM, respectively.

`COc1ccc(-n2c(SCc3ccc(S(N)(=O)=O)cc3)nnc2[C@H](Cc2ccccc2)NC(=O)Cc2c(C)[nH]c3ccccc23)cc1`: in series [1], the “Ratio EC50” value is reported as 0.72. Moreover, the results for the selectivity ratio in series [2] and in series [3] were > 55 and > 76, respectively. Also, in series [4], the CC50 at 120 h is > 187 µM. The EC50 stood at 2.47 µM in series [5] and 3.42 µM in series [6].

For `COc1ccc(N(C)C(=O)[C@H](Cc2cc(F)cc(F)c2)NC(=O)CN(Cc2ccc(C#N)cc2)C(=O)Cc2c[nH]c3ccc(F)cc23)cc1`, in series [1], the “Ratio EC50” value turned out to be 2.97. The selectivity ratio in series [2] amounted to 26; in series [3], 9. The CC50 at 120 h in series [4] was determined as 148 µM. Further, the EC50 in series [5] was 17.2 µM; in series [6] it was 5.81 µM.

As for `COc1ccc(N(C)C(=O)[C@H](Cc2ccccc2)NC(=O)Cn2ccc(NC(=O)c3ccc(C)cc3)cc2=O)cc1`, the “Ratio EC50” value in series [1] came to 1.25. Further, the values for the selectivity ratio in series [2] and in series [3] were 2.85 and 2.28, respectively. Moreover, the CC50 at 120 h in series [4] came to 58.3 µM. Besides, the values for the EC50 in series [5] and in series [6] were 25.6 µM and 20.5 µM, respectively.

As to `COc1ccc(N(C)C(=O)[C@H](Cc2ccccc2)NC(=O)Cn2ccc(NC(=O)c3ccc(F)cc3)cc2=O)cc1`, in series [1], the “Ratio EC50” value was > 2.15. Besides, the selectivity ratio in series [2] is 2.15. Moreover, in series [4], the CC50 at 120 h amounted to 34.8 µM. Also, the results for the EC50 in series [5] and in series [6] were > 34.8 µM and 16.2 µM, respectively.

Take `COc1ccc(N(C)C(=O)[C@H](Cc2cc(F)cc(F)c2)NC(=O)CN(Cc2ccc(C#N)cc2)C(=O)Cc2cccc3ccccc23)cc1`: the “Ratio EC50” value in series [1] was 82.32. Besides, the selectivity ratio in series [2] is > 82. Moreover, the CC50 at 120 h in series [4] was > 189 µM. In addition, the EC50 in series [5] was > 189 µM; in series [6], 2.3 µM.

`COc1ccc(-n2c(SCCC3OCCCO3)nnc2[C@H](Cc2ccccc2)NC(=O)Cc2c(C)[nH]c3ccccc23)cc1`: in series [1], the “Ratio EC50” value is reported as 0.25. In addition, the figures for the selectivity ratio in series [2] and in series [3] were 5 and 20, respectively. In series [4], the CC50 at 120 h came to 32.3 µM. Further, the values for the EC50 in series [5] and in series [6] were 1.64 µM and 6.65 µM, respectively.

In the case of `COc1ccc(-n2c([C@H](Cc3cc(F)cc(F)c3)NC(=O)CN3CCN(S(=O)(=O)c4ccc([N+](=O)[O-])cc4)CC3)nc3cc(F)ccc3c2=O)cc1`, the “Ratio EC50” value in series [1] stood at 1.4. Further, the selectivity ratio was > 481 in series [2] and > 338 in series [3]. Further, the CC50 at 120 h in series [4] is > 167 µM. Besides, the EC50 in series [5] worked out at 0.49 µM; in series [6], 0.35 µM.

`COc1ccc(N(C)C(=O)[C@H](Cc2cc(F)cc(F)c2)NC(=O)CN2CCN(C(=O)c3ccc(NC(=O)C4CC4)cc3)CC2=O)cc1`: the “Ratio EC50” value in series [1] is listed as 0.95. The results for the selectivity ratio in series [2] and in series [3] were 5.87 and 6.17, respectively. Further, the CC50 at 120 h in series [4] is 88.6 µM. Further, the EC50 in series [5] stood at 14.4 µM; in series [6], 15.1 µM.

As for `COc1ccc(N(C)C(=O)[C@H](Cc2cc(F)cc(F)c2)NC(=O)CN(C(=O)Cc2ccc(B3OC(C)(C)C(C)(C)O3)cc2)C2CC2)cc1`, in series [1], the “Ratio EC50” value came to 0.53. In addition, the selectivity ratio stood at 9 in series [2] and 17 in series [3]. The CC50 at 120 h in series [4] is 89 µM. Also, the EC50 in series [5] amounted to 5.18 µM; in series [6], 9.71 µM.

In the case of `COc1ccc(-n2c(SCc3ccc(S(C)(=O)=O)cc3)nnc2[C@H](Cc2ccccc2)NC(=O)Cc2c(C)[nH]c3ccccc23)cc1`, the “Ratio EC50” value in series [1] is given as 0.31. The selectivity ratio was found to be 22 in series [2] and 71 in series [3]. Moreover, the CC50 at 120 h in series [4] turned out to be 172 µM. Also, the EC50 was determined as 2.43 µM in series [5] and 7.89 µM in series [6].

For the compound `COc1ccc(N(C)C(=O)[C@H](Cc2ccccc2)NC(=O)CN2CCN(C(=O)Cc3c[nH]c4ccccc34)CC2=O)cc1`, the “Ratio EC50” value in series [1] came to 3.06. The selectivity ratio came out at 23 in series [2] and 7.51 in series [3]. In addition, the CC50 at 120 h in series [4] was found to be 112 µM. In addition, the EC50 in series [5] amounted to 15 µM; in series [6], 4.89 µM.

`COc1ccc(N(C)C(=O)[C@H](Cc2cc(F)cc(F)c2)NC(=O)CN2CCN(C(=O)Cc3c[nH]c4ccccc34)CC2=O)cc1`: the “Ratio EC50” value in series [1] was determined as 1.67. Moreover, the selectivity ratio in series [2] was 3.28; in series [3] it was 1.97. Besides, in series [4], the CC50 at 120 h was 57.8 µM. Besides, the EC50 was determined as 29.4 µM in series [5] and 17.6 µM in series [6].

As to `COc1ccc(C(=O)Nc2ccn(CC(=O)N[C@@H](Cc3ccccc3)C(=O)N(C)c3ccc(OC)cc3)c(=O)c2)cc1`, in series [1], the “Ratio EC50” value came to 2.78. For the same compound, the selectivity ratio in series [2] worked out at 4.98; in series [3] it was 1.79. In series [4], the CC50 at 120 h came out at 53.1 µM. In addition, the EC50 came to 29.6 µM in series [5] and 10.7 µM in series [6].

With `COc1ccc(-n2c([C@H](Cc3ccccc3)NC(=O)CN3CCN(S(=O)(=O)c4ccc(N)cc4)CC3)nc3cc(Cl)ccc3c2=O)cc1`, the “Ratio EC50” value in series [1] is reported as 6.1. In addition, the values for the selectivity ratio in series [2] and in series [3] were > 1740 and > 291, respectively. Besides, the CC50 at 120 h in series [4] is > 178 µM. For the same compound, the EC50 worked out at 0.61 µM in series [5] and 0.1 µM in series [6].

As for `COc1ccc(-n2c(SCC(N)=O)nnc2[C@H](Cc2ccccc2)NC(=O)Cc2c(C)[nH]c3ccccc23)cc1`, the “Ratio EC50” value in series [1] was 0.24. The selectivity ratio is 32 in series [2] and 135 in series [3]. For the same compound, the CC50 at 120 h in series [4] amounted to 118 µM. The EC50 in series [5] turned out to be 0.88 µM; in series [6] it was 3.74 µM.

For `O=C(CN1CCN(S(=O)(=O)c2ccc([N+](=O)[O-])cc2)CC1)N[C@@H](Cc1ccccc1)c1nc2ccccc2c(=O)n1-c1ccc(S(=O)(=O)N2CCS(=O)(=O)CC2)cc1`, the results for the selectivity ratio in series [2] and in series [3] were > 198 and > 11.5, respectively. Further, the CC50 at 120 h in series [4] was > 145 µM. Further, the EC50 in series [5] turned out to be 12.6 µM; in series [6] it was 0.73 µM.

Take `COc1ccc(N(C)C(=O)[C@H](Cc2cc(F)cc(F)c2)NC(=O)CN(CC2CCCCC2)C(=O)Cc2c[nH]c3ccc(Br)cc23)cc1`: the selectivity ratio in series [2] and in series [3] was < 1 each time. Further, the CC50 at 120 h in series [4] worked out at 17.6 µM. Also, the EC50 in series [5] and in series [6] was > 17.6 µM in each case.

`COc1ccc(N(C)C(=O)[C@H](Cc2ccccc2)NC(=O)CN2CCN(C(=O)Cc3c[nH]c4ccc(Br)cc34)CC2=O)cc1`: the selectivity ratio in series [2] and in series [3] was < 1 in each case. In addition, the CC50 at 120 h in series [4] was 16.4 µM. Further, the EC50 in series [5] and in series [6] was > 16.4 µM each time.
